Measurements of several laboratories.

SMILES | cell line | assay | conditions | IC50 [µM]
Brc1ccc(Nc2nc(NCc3ccccc3)nc(NCc3ccccc3)n2)cc1 | SK-BR-3 | cell growth or viability, SRB | 72 h | 20.4
Cc1ccc2nc(-c3ccc(Cl)cc3)n(Cc3ccccc3Cl)c2c1 | human Rhabdomyosarcoma cell | cell growth or viability, MTT |  | 41
COc1ccccc1NCC(O)COc1cccc2[nH]c3ccccc3c12 (stereo not shown) | NCI-H1299 | cell growth or viability, CCK-8 | 72 h | > 100
COc1cc(/C=C/C(=O)/C=C(O)/C=C/c2ccncc2)ccc1O | CHO-K1 | cell growth or viability, SRB | 72 h | 17.7
CCSC(=O)c1ncn2c(=O)n(C)nnc12 | D54 | cell growth or viability, resazurin | 7 days | 8
COCCCNC(=C\C(=O)/C=C/c1cccnc1)/C=C/c1cccnc1 | CHO-K1 | cell growth or viability, MTT | 72 h | 21.3
Cn1nnc2c(C(=O)N3CCCC3)ncn2c1=O | D54 | cell growth or viability, resazurin | 7 days | 12
O=C(/C=C(O)/C=C/c1ccc2ccccc2n1)/C=C/c1c[nH]c2ccccc12 | CHO-K1 | cell growth or viability, MTT | 72 h | 41.6
COc1ccccc1CNCC(O)COc1cccc2[nH]c3ccccc3c12 (stereo not shown) | NCI-H1299 | cell growth or viability, CCK-8 | 72 h | 14.8
Nc1ccccc1-c1nc2cnccn2c1NC1CCCCC1 | Vero | cell growth or viability, MTT | 48 h | 75
Cc1ccc2nc(-c3ccco3)[nH]c2c1 | human Rhabdomyosarcoma cell | cell growth or viability, MTT | 48 h | > 100
Nc1c(-c2ccccc2[N+](=O)[O-])nc2ccccn12 | Vero | cell growth or viability, MTT | 48 h | 65
COc1cc(/C=C/C(=O)CC(=O)/C=C/c2ccc(O)c(OC)c2)ccc1O | CHO-K1 | cell growth or viability, MTT | 72 h | 21.3
CCOc1ccc(-c2nc3ccc(C)cc3[nH]2)cc1 | human Rhabdomyosarcoma cell | cell growth or viability, MTT | 48 h | 76.2
COc1cc(Nc2nccc(-c3cnn4nc(OC)ccc34)n2)cc(C(F)(F)F)c1 | COR-L279 | cell growth or viability, ATP luminescence |  | 0.21
COc1cc(/C=C/C(=O)/C=C(O)/C=C/c2cccnc2)ccc1O | CHO-K1 | cell growth or viability, SRB | 72 h | 36.1
O=C(O)Cc1ccccc1Nc1c(Cl)cccc1Cl | RAW264.7 | NO release, inhibitor | LPS-stimulated | 54.7
COc1ccccc1/C=C/CNCC(O)COc1cccc2ccccc12 (stereo not shown) | NCI-H1299 | cell growth or viability, CCK-8 | 72 h | 19.8
Cc1ccc2nc(-c3cccnc3)[nH]c2c1 | human Rhabdomyosarcoma cell | cell growth or viability, MTT | 48 h | 83.6
CC(=O)O[C@H]1C(=O)[C@@]2(C)[C@H]([C@H](OC(=O)c3ccccc3)[C@]3(O)C[C@H](OC(=O)[C@H](O)[C@@H](NC(=O)c4ccccc4)c4ccccc4)C(C)=C1C3(C)C)[C@]1(OC(C)=O)CO[C@@H]1C[C@@H]2O | MDA-MB-436 | cell growth or viability, ATP luminescence | 72 h | 0.0099
Cc1ccc2nc(-c3c(F)cccc3Cl)[nH]c2c1 | human Rhabdomyosarcoma cell | cell growth or viability, MTT | 48 h | 45.1
COc1cc(/C=C/c2cc(/C=C/c3cccc4cnccc34)[nH]n2)ccc1O | CHO-K1 | cell growth or viability, SRB | 72 h | 7.9
COc1ccccc1OCCNC(=O)COc1cccc2[nH]c3ccccc3c12 | NCI-H1299 | cell growth or viability, CCK-8 | 72 h | > 100

SMILES | cell line | assay | conditions | IC50 [µM]
COc1cc2nccc(Oc3ccc(NC(=O)C4(C(=O)Nc5ccc(F)cc5)CC4)cc3)c2cc1OC | Rh30 | cell growth or viability | 72 h | 5.9
COc1ccccc1OCCNC[C@@H](O)COc1cccc2[nH]c3ccccc3c12 | NCI-H1299 | cell growth or viability, CCK-8 |  | 41.5
COc1cccc(-c2nc3ccc(C)cc3[nH]2)c1 | human Rhabdomyosarcoma cell | cell growth or viability, MTT | 48 h | 22.3
CC(C)CNC(=C\C(=O)/C=C/c1cccnc1)/C=C/c1cccnc1 | CHO-K1 | cell growth or viability, SRB | 72 h | 28.6
COc1cc(C(=O)c2csc(-c3ccccc3)n2)cc(OC)c1OC | B16-F1 | cell growth or viability, SRB |  | 0.019
CCn1c(-c2nnc(NC(=O)c3cc4c([nH]c5ccccc54)c(-c4cc(OC)c(OC)c(OC)c4)n3)s2)cc2ccccc21 | HL-60 | cell growth or viability, MTT | 72 h | 43.2
COc1cc(/C=C/C(=O)/C=C(O)/C=C/c2ccccn2)ccc1O | CHO-K1 | cell growth or viability, MTT | 72 h | 25.2
COCCNC(=C\C(=O)/C=C/c1cccnc1)/C=C/c1cccnc1 | CHO-K1 | cell growth or viability, SRB | 72 h | 71.7
c1ccc2[nH]c(-c3ccc4c(c3)OCO4)nc2c1 | human Rhabdomyosarcoma cell | cell growth or viability, MTT | 48 h | > 100
C(=C\c1c[nH]c2ccccc12)/c1cc(/C=C/c2cccs2)[nH]n1 | CHO-K1 | cell growth or viability, MTT | 72 h | 0.9
NS(=O)(=O)OC[C@@H]1C[C@@H](n2ccc3c(N[C@H]4CCc5ccccc54)ncnc32)C[C@@H]1O | NCI-H1299 | cell growth or viability, CCK-8 | 72 h | 0.9
CC(C)(C)Nc1c(-c2ccccc2N)nc2ccccn12 | Vero | cell growth or viability, MTT | 48 h | 90
COc1cc(/C=C/C(=O)/C=C(O)/C=C/c2c[nH]c3ccccc23)ccc1O | CHO-K1 | cell growth or viability, SRB | 72 h | 23.3
CC(C)C[C@H](NC(=O)[C@H](Cc1ccccc1)NC(=O)c1cnccn1)B(O)O | MKN-45 | cell growth or viability, ATP luminescence |  | 0.014
Cc1ncn2c(=O)n(C)nnc12 | D54 | cell growth or viability, resazurin | 7 days | 6
COc1cccc2c1C(=O)c1c(O)c3c(c(O)c1C2=O)C[C@@](O)(C(=O)CO)C[C@@H]3O[C@H]1C[C@H](N)[C@H](O)[C@H](C)O1 | CHO-K1 | cell growth or viability, MTT | 72 h | 1.4
CCOc1cc(-c2nc3ccccc3[nH]2)ccc1O | human Rhabdomyosarcoma cell | cell growth or viability, MTT | 48 h | 29.4
O=C(/C=C(O)/C=C/c1cccnc1)/C=C/c1cccnc1 | CHO-K1 | cell growth or viability, SRB | 72 h | 10.5
COc1ccccc1/C=C/CNCC(O)COc1ccc2[nH]ccc2c1 (stereo not shown) | NCI-H1299 | cell growth or viability, CCK-8 | 72 h | 25.3
O=C(/C=C(/C=C/c1cccnc1)NCCO)/C=C/c1cccnc1 | CHO-K1 | cell growth or viability, MTT | 72 h | > 75
NNc1nc(NCc2ccccc2)nc(Nc2ccc(Br)cc2)n1 | SK-BR-3 | cell growth or viability, SRB | 72 h | > 30
COc1cc2c(Oc3ccc(NC(=O)C4(C(=O)Nc5ccc(F)cc5)CC4)cc3F)ccnc2cc1OCCCN1CCOCC1 | Rh30 | cell growth or viability | 72 h | 0.6
O=C(/C=C(O)/C=C/c1c[nH]c2ccccc12)/C=C/c1c[nH]c2ccccc12 | CHO-K1 | cell growth or viability, SRB | 72 h | 12.1
